Screens (PubChem)
The list is not random: actives were taken first. Their share in the collection is about 1.7%.
Pemphigus Ab inh – blocks pemphigus antibody binding to human desmoglein-3 | 310,000 compounds, 0.48% hits | P32926 | DSG3-coupled beads, scFv-anti-DSG3-GFP binding, flow cytometry; stronger effect = lower value | AID 588358 | binding (percent of control), % at 10 µM;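 active means binding more than 3 SD below its plate's average and above zero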
STEP inh – inhibitors of human striatal-enriched phosphatase STEP | P54829 | recombinant STEP, OMFP fluorogenic substrate, fluorescence | inhibition, % at 20 µM | 360,000 compounds, 0.25% hits | AID 588621;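 active means inhibition at 20 µM, scaled per plate between control wells, above about 37%, limit read from the data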;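 further: 0% = DMSO with enzyme and substrate and 100% = substrate only without enzyme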
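Also added – OMFP at 25 µM · Test system – STEP tyrosine phosphatase · Technique – FITC-channel fluorescence of OMFP product · Schedule – 20 min at room temperature, dark · Evaluation – control-normalized % inhibition with plate pattern correction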
Scp1 inh – Scp-1 (human) phosphatase inhibition; Q9GZU7; Recombinant Scp1, phosphopeptide, malachite green phosphate absorbance; inhibition, % at 20 µM; 340,000 compounds, 0.88% hits;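 active means inhibition above about 50% at 20 µM, limit read from the data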;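 further: plate controls were DMSO wells with enzyme for no effect and wells lacking enzyme for full effect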
Target sequence (Q9GZU7 76-261 limits assumed): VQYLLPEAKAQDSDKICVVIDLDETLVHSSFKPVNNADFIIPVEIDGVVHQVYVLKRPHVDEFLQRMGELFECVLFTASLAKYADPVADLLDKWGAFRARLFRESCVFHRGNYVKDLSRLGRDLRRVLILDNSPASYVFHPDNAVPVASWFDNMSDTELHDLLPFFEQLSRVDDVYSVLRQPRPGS
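Test system: SCP-1 catalytic domain; Buffer or medium: Acidic Tris acetate buffer with magnesium and detergent; Also added: Phosphorylated 17-residue peptide substrate; Compound: single 20 µM dose, 1% DMSO; Schedule: enzyme reaction 45 min at room temperature, colour 5 min, stabilisation 30 min; Signal: Phosphate-binding colour reagent, absorbance read at 630 nm.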
LMPTP block – blocks human LMPTP phosphatase. P24666. recombinant LMPTP-A, OMFP fluorogenic substrate, fluorescence intensity. inhibition, % at 20 µM. 360,000 compounds, 0.22% hits;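 active means compounds that cut the enzyme signal by at least half of the control window in the single-dose screen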;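 further: plate controls were DMSO wells with enzyme plus substrate for no effect and substrate without enzyme for full effect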
Target sequence (P24666 whole entry, looked up): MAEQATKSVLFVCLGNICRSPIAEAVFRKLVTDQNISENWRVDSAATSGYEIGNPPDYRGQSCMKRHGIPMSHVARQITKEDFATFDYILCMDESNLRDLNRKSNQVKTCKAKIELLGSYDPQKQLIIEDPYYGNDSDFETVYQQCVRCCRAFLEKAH
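Buffer or medium: Bis-Tris pH 6.0, DTT, detergent; Assay system: LMPTP-A enzyme; Quantity: 0.625 nM enzyme; Detection: endpoint fluorescence intensity; Times: 50 min dark incubation at room temperature; Controls: substrate-only low control, DMSO enzyme-plus-substrate high control; Doses: single 20 µM dose; Read-out: percent inhibition versus substrate-only and uninhibited controls; Reagent: 400 µM OMFP.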
SUMO1 PPI mod – modulators of human SUMO1-mediated protein-protein interactions; AID 602429; SUMO1 binding to a labelled peptide, TR-FRET, 1 h; 360,000 compounds, 0.33% hits; P63165; inhibition, % at 20 µM; in the data active means inhibition above about 37%
Target sequence (P63165 whole entry, looked up): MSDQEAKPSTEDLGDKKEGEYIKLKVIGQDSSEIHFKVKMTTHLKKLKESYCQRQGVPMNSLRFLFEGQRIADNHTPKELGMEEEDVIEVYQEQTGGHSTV
Active calls of the source: *; i = inactive; / = no result shown; ! = not active in a repeat.

SMILES	Pemphigus Ab inh	STEP inh	Scp1 inh	LMPTP block	SUMO1 PPI mod
COC(=O)c1ccccc1NC(=O)c1cc[n+]([O-])cc1	102	2	0	-1	-6
NC(=O)c1ccc2c(=O)n3c(-c4cc(Cl)c(N)c(Cl)c4)csc3nc2c1	100	10	8	8	56*
CC1CC(CCC(=O)NC(=S)Nc2ccc(S(N)(=O)=O)cc2)C(=O)O1 (stereo not given)	96	1	-3	-1	0
CCOC(=O)N/N=C/c1cn(CCCOc2ccc(C)cc2)c2ccccc12	-31*	2	-3	0	-3
O=C(N/N=C\C=C\c1ccc([N+](=O)[O-])o1)c1cccs1	95	12	57*	6	9
O=C(NCCN1CCOCC1)C1CCN(S(=O)(=O)N2CCCCC2)CC1	105	0	1	0	64*
O=C1COc2ccc(C(=O)COC(=O)CNC(=O)c3ccccc3)cc2N1	100	2	-3	0	4
Cc1cccc(C(=O)NCC(=O)Nc2ccc(S(=O)(=O)Nc3nc(C)cc(C)n3)cc2)c1	96	1	-8	-1	1
Fc1cccc(CN2CCN(Cc3nc(-c4cnccn4)no3)CC2)c1	-16*	-1	-14	-2	-3
CCCCOc1ccc(C(C)NC(=O)CCS(=O)(=O)Cc2ccc(Cl)cc2)cc1 (stereo not given)	105	0	-5	-1	-4
COc1ccc(NC(=O)CN2C(=O)/C(=C3\SC(=S)N(CCC(=O)O)C3=O)c3ccccc32)cc1	82*	20	97*	86*	1
CN1CCN(c2ccc(Nc3ccnc4cc(Cl)ccc34)cc2)CC1	112	1	8	15	-16
CCOc1ccc(N2CSC(=S)N(c3ccc(OCC)cc3)C2)cc1	76*	3	-4	1	3
N#C/C(=C\c1ccc([N+](=O)[O-])o1)C(=O)Nc1ccc(F)cc1	103	1	57*	6	9
Cc1snc(S(=O)(=O)/C(C#N)=N/Nc2cccc(C(F)(F)F)c2)c1C#N	74*	3	4	-1	5
Cn1c(SCC(=O)c2ccc(O)c(O)c2)nnc1-c1ccccc1	111	1	-4	8	0
Cn1ncc(Cl)c1C(=O)N/N=C/c1cc2c(cc1[N+](=O)[O-])OCO2	71*	-1	4	0	-27
CN(C)CCNc1ccc(CO)c2sc3ccc(O)cc3c(=O)c12	94	4	10	9	-43
CC(C)Oc1ccc(C2CC(=O)N(c3ccc(N(C)C)cc3)C2=O)cc1 (stereo not given)	77*	2	7	0	0
OC[C@H]1O[C@@H](c2nc3ccc(-c4nc(-c5ccc(Br)cc5)no4)cc3[nH]2)C[C@@H]1O	/	1	/	-2	-1
COc1ccc(/C=C/C(=O)c2ccc3ccccc3c2O)cc1CN1CCOCC1	123	2	-4	1	-4
NS(=O)(=O)c1ccc(N=Nc2c(O)c(C(=O)O)cc3ccccc23)cc1	88	9	17	16	-22
Cc1ccc(C)c(SCC(=O)OCC(=O)NCCNC(=O)COC(=O)CSc2cc(C)ccc2C)c1	115	-1	-9	0	1
S=C1Cc2ccccc2N1	101	21	-7	48	77*
COc1ccc(C(=O)NCc2nnc(SCC(=O)Nc3nc4ccccc4s3)o2)cc1	85*	-2	-7	3	4
SMILES	Pemphigus Ab inh	STEP inh	Scp1 inh	LMPTP block	SUMO1 PPI mod
O=C(CCC(=O)NNC(=O)COc1ccc(Br)cc1)NCc1ccccc1	1.9*	-1	3	1	-3
NC(=O)c1ccc(NC(=O)c2ccc3c(c2)CCN3S(=O)(=O)c2ccccc2)cc1	10*	-8	-10	1	1
COc1cc(OC)c(C(=O)OCC(=O)Nc2cccc(S(=O)(=O)NC3=NCCCCC3)c2)cc1OC	102	-2	-9	0	5
CCOC(=O)c1ccc(-c2ccc(/C=N/NC(=O)c3cncc(Br)c3)o2)cc1	75*	0	27	17	-7
C[n+]1c2cc(N)ccc2cc2ccc(N)cc21	281	i	-1	8	78*!
O=c1[nH][nH]c2c1C(c1ccc(Cl)c(Cl)c1)OC(CCc1ccccc1)C2 (stereo not given)	/	/	/	2	5
Cc1cccc(CN2CCN(C3CN(Cc4cn(Cc5cccc(C(F)(F)F)c5)nn4)S(=O)(=O)C3)CC2)c1 (stereo not given)	/	/	/	-2	0
COc1ccccc1C(=O)NCC(=O)OCC(=O)Nc1ccc2[nH]c(=O)[nH]c2c1	104	-3	-7	-1	47*
CCCc1cc(=O)oc2cc(OCC(=O)NCC(O)c3ccccc3)ccc12 (stereo not given)	0.7*	-2	-9	0	-1
CCOC(=O)c1c(C)oc2cc(Br)c(O)c(Br)c12	107	-1	-8	-1	45*
CCN(CC)CCOC(=O)c1ccc(N/C=C(/C#N)c2nc(-c3ccc(OC)cc3)cs2)cc1	/	11	11	4	81*
O=C(CCS(=O)(=O)c1ccc(F)cc1)Nc1nc(-c2ccncc2)cs1	98	57*	-5	0	-1
Cc1ccc(C(=O)OCc2nc3ccsc3c(=O)[nH]2)o1	98	1	11	-2	1
CCn1c(CC(=O)Nc2ccc(F)cc2)nnc1SCC(=O)NC1=NCCS1	-62*	0	-1	-2	3
CCOC(=O)c1c(C)nc(C)c2c(=O)oc3ccccc3c12	95*	3	15	0	4
C/C=C/C(=O)N1CC2(CC(c3cccc(NC(=O)CC)c3)=NO2)C[C@H]1C(N)=O (stereo not given in full)	101	-2	4	-3	6
O=C(CNC1CCCCC1)NN=C(c1ccccc1)c1ccccc1	100	0	-9	-2	-2
C[n+]1ccccc1/C=C/c1c(F)cccc1F	128	-4	12	-1	-30
COc1cc(OC)cc(C(=O)NNC(=O)CCC(=O)c2cc(C)sc2C)c1	110	1	-5	-1	0
CCOc1ccc(OCCCC(=O)O)cc1	95	1	-7	-1	1
O=C(COC(=O)c1ccc([N+](=O)[O-])s1)NC(c1ccccc1)c1ccccc1	96	-1	2	-1	59*
CCCCn1nnc(NC(=O)Cc2ccc(Cl)cc2)n1	111	-1	20	-3	-7
CC1(OC(=O)c2cccs2)C(=O)C=C2C=C3CCCN3C=C2C1=O (stereo not given)	99	9	55*	11	23
Cc1c(Br)c([N+](=O)[O-])nn1CC(=O)NCCc1ccc(Cl)cc1	93	0	0	1	43*
